Key:
MOLT-4 = test: Antiproliferative activity against human MOLT-4 cells assessed as cell viability at 20 uM by CellTiter-Glo luminescent cell viability assay (reference value: 100%); assay type: functional; details: read-out: Activity
[1] = target: PI3-kinase p110-alpha/p85-alpha (Homo sapiens, UniProt P42336); test: Inhibition of recombinant human full length N-terminal His-tagged p110alpha/p85alpha expressed in baculovirus expression system measured after 60 mins in presence of ATP by ATP-competitive binding assay
Summary of the method: (§1)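 SelectScreen ATP-competitive assay using 10-point titration with 1 μM top final compound concentration. Kinase, substrate and ATP mixed in 30 mM HEPES buffer and reacted 60 min. IC50 taken as the mean of three independent experiments.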

SU-DHL-5 = test: Antiproliferative activity against human SU-DHL-5 cells assessed as cell viability at 10 uM by CellTiter-Glo luminescent cell viability assay (reference value: 100%); assay type: functional; details: read-out: Activity
[2] = target: Phosphatidylinositol 4,5-bisphosphate 3-kinase catalytic subunit beta isoform (Homo sapiens, UniProt P42338); test: Inhibition of recombinant human full length His-tagged p110beta expressed in baculovirus expression system measured after 60 mins in presence of ATP by ATP-competitive binding assay; summary of the method: as §1
[3] = target: Phosphatidylinositol 4,5-bisphosphate 3-kinase catalytic subunit gamma isoform (Homo sapiens, UniProt P48736); test: Inhibition of recombinant human full length His-tagged p110gamma expressed in baculovirus expression system measured after 60 mins in presence of ATP by ATP-competitive binding assay; summary of the method: as §1
Homo sapiens = organism: Homo sapiens; test: Selectivity ratio of IC50 for recombinant human full length His-tagged p110gamma expressed in baculovirus expression system to IC50 for recombinant human full length His-tagged p110delta/p85alpha expressed in baculovirus expression system
[4] = target: PI3-kinase p110-delta/p85-alpha (Homo sapiens, UniProt O00329); test: Inhibition of recombinant human full length His-tagged p110delta/p85alpha expressed in baculovirus expression system measured after 60 mins in presence of ATP by ATP-competitive binding assay; summary of the method: as §1
PI3-kinase p110-delta/p85-alpha, sequence (P27986 whole entry): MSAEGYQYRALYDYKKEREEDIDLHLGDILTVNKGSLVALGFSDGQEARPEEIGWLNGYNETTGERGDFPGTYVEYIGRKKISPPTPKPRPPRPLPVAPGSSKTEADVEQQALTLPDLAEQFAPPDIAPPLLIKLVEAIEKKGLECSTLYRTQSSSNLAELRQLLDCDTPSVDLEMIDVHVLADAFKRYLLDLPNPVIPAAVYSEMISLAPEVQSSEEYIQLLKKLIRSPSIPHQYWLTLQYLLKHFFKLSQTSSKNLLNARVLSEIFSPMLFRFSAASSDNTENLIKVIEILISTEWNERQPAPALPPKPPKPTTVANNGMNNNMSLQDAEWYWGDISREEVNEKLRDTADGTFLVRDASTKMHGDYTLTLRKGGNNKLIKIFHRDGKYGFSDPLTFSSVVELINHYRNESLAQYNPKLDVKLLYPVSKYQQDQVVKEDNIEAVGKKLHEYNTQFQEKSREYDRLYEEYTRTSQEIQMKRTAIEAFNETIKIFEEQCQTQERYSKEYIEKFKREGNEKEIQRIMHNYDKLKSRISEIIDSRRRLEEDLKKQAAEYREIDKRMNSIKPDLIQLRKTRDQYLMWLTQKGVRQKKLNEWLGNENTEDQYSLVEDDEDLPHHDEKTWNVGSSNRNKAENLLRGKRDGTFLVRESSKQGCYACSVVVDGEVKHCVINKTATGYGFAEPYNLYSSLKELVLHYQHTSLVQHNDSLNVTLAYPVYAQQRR
PI3-kinase p110-delta/p85-alpha, sequence (O00329 whole entry): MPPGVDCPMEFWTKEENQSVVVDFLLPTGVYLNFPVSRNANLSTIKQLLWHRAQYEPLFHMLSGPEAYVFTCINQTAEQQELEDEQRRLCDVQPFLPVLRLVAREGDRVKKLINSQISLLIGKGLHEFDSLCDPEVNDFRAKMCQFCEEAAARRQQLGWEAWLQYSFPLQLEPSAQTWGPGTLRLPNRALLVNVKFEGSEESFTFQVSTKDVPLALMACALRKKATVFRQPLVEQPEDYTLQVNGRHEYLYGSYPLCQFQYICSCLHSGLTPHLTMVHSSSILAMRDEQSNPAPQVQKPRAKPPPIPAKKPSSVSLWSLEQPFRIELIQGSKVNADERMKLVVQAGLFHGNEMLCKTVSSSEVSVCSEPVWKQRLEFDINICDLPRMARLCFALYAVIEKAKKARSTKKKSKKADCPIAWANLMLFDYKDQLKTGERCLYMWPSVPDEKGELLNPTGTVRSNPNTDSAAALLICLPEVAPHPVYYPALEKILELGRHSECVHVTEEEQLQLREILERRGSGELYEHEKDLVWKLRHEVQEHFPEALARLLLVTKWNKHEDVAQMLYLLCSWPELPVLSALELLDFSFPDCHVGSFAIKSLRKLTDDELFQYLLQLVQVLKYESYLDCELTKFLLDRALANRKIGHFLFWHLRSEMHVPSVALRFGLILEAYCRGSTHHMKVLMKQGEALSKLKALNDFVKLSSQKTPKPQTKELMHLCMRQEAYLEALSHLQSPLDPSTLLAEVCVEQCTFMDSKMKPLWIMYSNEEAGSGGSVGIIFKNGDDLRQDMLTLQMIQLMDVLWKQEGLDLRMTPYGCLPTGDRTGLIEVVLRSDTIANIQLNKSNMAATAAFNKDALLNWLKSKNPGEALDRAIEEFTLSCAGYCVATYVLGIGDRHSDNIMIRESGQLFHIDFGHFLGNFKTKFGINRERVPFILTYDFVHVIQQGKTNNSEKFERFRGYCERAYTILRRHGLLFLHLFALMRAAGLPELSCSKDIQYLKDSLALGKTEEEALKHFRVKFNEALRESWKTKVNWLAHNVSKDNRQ

PI3-kinase p110-alpha/p85-alpha, sequence (P27986 whole entry): as the sequence (P27986 whole entry) above
PI3-kinase p110-alpha/p85-alpha, sequence (P42336 whole entry): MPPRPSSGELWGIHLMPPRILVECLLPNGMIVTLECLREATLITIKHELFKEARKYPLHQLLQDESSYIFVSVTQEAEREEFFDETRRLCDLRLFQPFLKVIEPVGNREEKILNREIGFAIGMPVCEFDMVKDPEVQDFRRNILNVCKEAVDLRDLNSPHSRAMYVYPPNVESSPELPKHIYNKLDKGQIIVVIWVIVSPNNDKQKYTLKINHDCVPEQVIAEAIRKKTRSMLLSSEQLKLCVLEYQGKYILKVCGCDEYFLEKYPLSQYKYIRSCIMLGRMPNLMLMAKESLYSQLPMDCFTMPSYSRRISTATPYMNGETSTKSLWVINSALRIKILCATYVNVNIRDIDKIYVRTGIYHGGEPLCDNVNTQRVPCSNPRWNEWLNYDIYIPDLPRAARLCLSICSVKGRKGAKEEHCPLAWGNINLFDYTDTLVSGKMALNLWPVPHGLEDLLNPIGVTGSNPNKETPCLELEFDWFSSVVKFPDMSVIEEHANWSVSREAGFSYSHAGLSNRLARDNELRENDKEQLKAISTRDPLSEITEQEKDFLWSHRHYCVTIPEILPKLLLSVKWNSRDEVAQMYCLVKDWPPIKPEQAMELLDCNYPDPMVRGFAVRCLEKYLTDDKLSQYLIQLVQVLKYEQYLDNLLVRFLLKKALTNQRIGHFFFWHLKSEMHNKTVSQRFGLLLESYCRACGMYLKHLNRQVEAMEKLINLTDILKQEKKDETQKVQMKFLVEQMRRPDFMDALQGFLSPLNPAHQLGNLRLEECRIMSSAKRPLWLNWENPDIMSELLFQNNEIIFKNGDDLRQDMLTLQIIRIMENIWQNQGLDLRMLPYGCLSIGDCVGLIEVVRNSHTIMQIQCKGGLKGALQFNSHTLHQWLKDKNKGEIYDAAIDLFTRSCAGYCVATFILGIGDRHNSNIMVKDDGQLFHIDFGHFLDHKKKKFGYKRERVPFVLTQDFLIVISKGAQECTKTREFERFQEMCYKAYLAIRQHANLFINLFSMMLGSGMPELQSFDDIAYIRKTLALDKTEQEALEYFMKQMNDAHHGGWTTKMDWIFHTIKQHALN
Phosphatidylinositol 4,5-bisphosphate 3-kinase catalytic subunit beta isoform, sequence (P42338 whole entry, canonical isoform): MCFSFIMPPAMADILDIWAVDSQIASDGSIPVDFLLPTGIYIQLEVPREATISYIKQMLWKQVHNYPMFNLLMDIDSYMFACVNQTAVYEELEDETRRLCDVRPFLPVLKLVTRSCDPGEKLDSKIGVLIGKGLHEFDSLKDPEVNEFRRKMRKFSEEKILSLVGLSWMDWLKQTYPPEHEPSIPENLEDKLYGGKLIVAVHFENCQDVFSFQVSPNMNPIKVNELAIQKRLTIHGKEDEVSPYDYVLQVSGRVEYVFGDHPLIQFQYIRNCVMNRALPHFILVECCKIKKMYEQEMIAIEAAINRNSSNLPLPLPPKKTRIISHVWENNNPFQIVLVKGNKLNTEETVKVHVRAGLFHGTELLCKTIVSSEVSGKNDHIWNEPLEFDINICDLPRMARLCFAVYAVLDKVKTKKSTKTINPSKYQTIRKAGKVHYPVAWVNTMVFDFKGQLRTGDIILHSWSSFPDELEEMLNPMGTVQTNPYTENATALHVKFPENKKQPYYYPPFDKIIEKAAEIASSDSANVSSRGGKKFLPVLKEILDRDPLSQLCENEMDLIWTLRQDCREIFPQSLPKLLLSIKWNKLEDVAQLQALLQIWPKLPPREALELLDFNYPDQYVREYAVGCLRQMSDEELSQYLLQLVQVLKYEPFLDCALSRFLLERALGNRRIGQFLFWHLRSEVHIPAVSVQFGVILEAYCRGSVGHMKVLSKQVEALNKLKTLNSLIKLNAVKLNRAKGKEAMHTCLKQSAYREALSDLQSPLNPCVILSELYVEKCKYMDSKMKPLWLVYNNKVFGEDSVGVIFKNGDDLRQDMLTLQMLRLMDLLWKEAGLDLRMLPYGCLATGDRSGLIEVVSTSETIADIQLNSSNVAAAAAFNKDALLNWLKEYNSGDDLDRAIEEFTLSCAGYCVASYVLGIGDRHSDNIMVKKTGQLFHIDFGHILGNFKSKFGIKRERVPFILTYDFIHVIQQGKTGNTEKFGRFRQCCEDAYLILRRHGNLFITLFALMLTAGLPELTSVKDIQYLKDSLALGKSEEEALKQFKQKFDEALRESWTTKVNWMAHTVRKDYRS
Phosphatidylinositol 4,5-bisphosphate 3-kinase catalytic subunit gamma isoform, sequence (P48736 whole entry, canonical isoform): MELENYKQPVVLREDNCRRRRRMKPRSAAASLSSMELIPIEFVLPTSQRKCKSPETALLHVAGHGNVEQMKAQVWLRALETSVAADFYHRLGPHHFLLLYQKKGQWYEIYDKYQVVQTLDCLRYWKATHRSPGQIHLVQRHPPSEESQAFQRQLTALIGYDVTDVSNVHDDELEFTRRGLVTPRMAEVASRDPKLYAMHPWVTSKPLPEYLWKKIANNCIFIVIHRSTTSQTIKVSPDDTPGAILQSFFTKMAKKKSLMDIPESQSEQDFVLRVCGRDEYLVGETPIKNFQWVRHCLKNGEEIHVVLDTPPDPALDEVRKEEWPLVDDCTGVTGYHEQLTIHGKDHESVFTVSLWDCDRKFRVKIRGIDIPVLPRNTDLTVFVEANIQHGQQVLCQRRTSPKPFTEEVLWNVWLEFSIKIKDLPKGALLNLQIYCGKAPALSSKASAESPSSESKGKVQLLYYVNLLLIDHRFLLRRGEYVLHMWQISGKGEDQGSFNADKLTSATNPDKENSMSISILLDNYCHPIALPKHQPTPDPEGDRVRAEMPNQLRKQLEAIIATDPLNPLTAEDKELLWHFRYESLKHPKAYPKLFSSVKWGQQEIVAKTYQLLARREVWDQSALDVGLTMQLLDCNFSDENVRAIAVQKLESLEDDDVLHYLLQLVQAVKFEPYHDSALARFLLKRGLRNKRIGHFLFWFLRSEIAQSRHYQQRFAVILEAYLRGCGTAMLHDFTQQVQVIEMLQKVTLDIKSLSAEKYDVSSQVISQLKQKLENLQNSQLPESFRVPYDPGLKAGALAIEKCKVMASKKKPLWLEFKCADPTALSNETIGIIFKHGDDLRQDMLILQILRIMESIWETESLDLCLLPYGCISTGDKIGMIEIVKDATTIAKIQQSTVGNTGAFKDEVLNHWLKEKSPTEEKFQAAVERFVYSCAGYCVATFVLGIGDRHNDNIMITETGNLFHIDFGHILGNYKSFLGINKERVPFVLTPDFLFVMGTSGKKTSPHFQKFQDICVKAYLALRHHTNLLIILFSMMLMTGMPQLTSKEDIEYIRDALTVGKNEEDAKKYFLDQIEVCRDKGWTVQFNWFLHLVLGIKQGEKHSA

Row | Structure (SMILES) | viability at 20 µM (MOLT-4) [%] | IC50 [1] [nM] | viability at 10 µM (SU-DHL-5) [%] | IC50 [2] [nM] | IC50 [3] [nM] | Ratio IC50 (Homo sapiens) | IC50 [4] [nM]
1 | C[C@H](Nc1ncnc2nc[nH]c12)c1nc2cccc(N)c2c(=O)n1-c1ccccc1 | 80.9 | 127 | 36.9 | 250 | 7.5 | 18.8 | 0.4
2 | CC[C@H](Nc1ncnc2nc[nH]c12)c1nc2cccc(N)c2c(=O)n1-c1ccccc1 | 83.6 | 475 | 45.8 | 287 | 24.7 | 19 | 1.3
3 | CC(C)[C@H](Nc1ncnc2nc[nH]c12)c1nc2cccc(F)c2c(=O)n1-c1ccccc1 | 86.2 | 878 | 63.4 | 1670 | 313 | 172 | 1.82
4 | O=c1c2c(F)cccc2nc([C@@H](Nc2ncnc3nc[nH]c23)C2CCC2)n1-c1ccccc1 | 76.5 | 879 | 43 | 854 | 155 | 75.6 | 2.05
5 | CCC[C@H](Nc1ncnc2nc[nH]c12)c1nc2cccc(Cl)c2c(=O)n1-c1ccccc1 | 24.7 | 301 | 29.3 | 129 | 18.3 | 36.6 | 0.5
6 | CCC[C@H](Nc1ncnc2nc[nH]c12)c1nc2cccc(F)c2c(=O)n1-c1ccccc1 | 60.7 | 385 | 34.4 | 440 | 72.2 | 66.8 | 1.08
7 | O=c1c2cc(F)ccc2nc([C@@H](Nc2ncnc3nc[nH]c23)C2CC2)n1-c1ccccc1 | 68.1 | 295 | 24.4 | 200 | 29.2 | 26.8 | 1.09
8 | C[C@H](Nc1ncnc2nc[nH]c12)c1nc2cccc(F)c2c(=O)n1-c1ccccc1 | 63.7 | 152 | 46.1 | 145 | 15.3 | 30.6 | 0.5
9 | O=c1c2c(Cl)cccc2nc([C@@H](Nc2ncnc3nc[nH]c23)C2CCC2)n1-c1ccccc1 | 54.7 | 490 | 52.8 | 470 | 63.8 | 37.5 | 1.7
10 | O=c1c2c(Cl)cccc2nc([C@@H](Nc2ncnc3nc[nH]c23)C2CC2)n1-c1ccccc1 | 56.5 | 205 | 36.7 | 87.6 | 10.4 | 17.3 | 0.6
11 | Nc1cccc2nc([C@@H](Nc3ncnc4nc[nH]c34)C3CC3)n(-c3ccccc3)c(=O)c12 | 65.8 | 369 | 23.5 | 562 | 24.7 | 23.1 | 1.07
12 | CC(C)[C@H](Nc1ncnc2nc[nH]c12)c1nc2cccc(Cl)c2c(=O)n1-c1ccccc1 | 56.4 | 356 | 29.7 | 1040 | 62.5 | 125 | 0.5
13 | CCC[C@H](Nc1ncnc2nc[nH]c12)c1nc2cccc(C(F)(F)F)c2c(=O)n1-c1ccccc1 | 52.2 | 326 | 36.4 | > 1000 | 56.3 | 17.4 | 3.23
